From ChEMBL document CHEMBL5543129, “Peptide Inhibitor Targeting the Extraterminal Domain in BRD4 Potently Suppresses Breast Cancer Both In Vitro and In Vivo” (J Med Chem, 2024)
Calls of active or inactive are those of the source. Square brackets hold non-standard residues; d marks the D form. Peptide text beside a SMILES is read from it. Hyp = O=C(O)[C@@H]1C[C@@H](O)CN1; Ahx = NCCCCCC(=O)O

Columns and labels:
Mus musculus [1] = test: Downregulation of BRD4 mRNA expression in BALB/c mouse tumor xenografted with human MDA-MB-231 cells at 25 mg/kg, ip administered every 2 days by RT-qPCR analysis; format: functional, organism-based
[2] = Toxicity in BALB/c mouse xenografted with human […] cells assessed as change body weight at 12.5 mg/kg, ip administered every 2 days in presence of 50 mg/kg JQ1; format: organism-based; conditions: in vivo, 48 h
Summary of the method: (§1)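 Female BALB/c nude mice (4–6 weeks) carried sc MDA-MB-231 xenografts (5 × 10^6 cells) and were randomized at about 50 mm3. Peptide (12.5 mg/kg ip in saline) and JQ1 (50 mg/kg ip, DMSO/10% HPBCD 1:10) were given every 2 days, alone or combined. Body weight was recorded, and heart, liver, spleen, lung and kidney morphology and weight were assessed.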

MDA-MB-231 [3] = test: Antiproliferative activity against human MDA-MB-231 cells at 10 uM incubated for 1 week in presence of JMJD6 inhibitor by CellTiter 96 Aqueous One Solution based assay; format: functional, cell-based; conditions: time 1.0 weeks
Summary of the method: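 Cells seeded at 2 × 10^3/well and treated with peptide (10 μM) alone or combined with JQ1 (5 μM), iJMJD6 (10 μM) or ICI (2.5 μM), as the line states. Viability read by MTS reagent, 1 h at 37 °C, A490. Three biological repeats.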

MCF7 [4] = test: Inhibition of cell migration in human MCF7 cells at 10 uM incubated for 24 hrs in presence of 5 uM JQ1 by inverted microscopic assay; format: functional, cell-based
Summary of the method: (§2)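 Cells are seeded at 5 × 10^5/well and scratched at 80–90% confluence. They are kept in serum-free medium with peptide (10 μM); partner agents are JQ1 5 μM, iJMJD6 10 μM, or ICI 2.5 μM. Wound area is imaged by inverted microscope at 0 and 12 or 24 h. Wound closure % = (A0−A1)/A0 × 100. Three biological repeats.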

[5] = Toxicity in BALB/c mouse xenografted with human MCF7 cells assessed as change in lung at 12.5 mg/kg, ip administered every 2 days in presence of 12.5 mg/kg JMJD6 inhibitor; format: organism-based; conditions: in vivo, 48 h
Summary of the method: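 Female BALB/c nude mice carried MCF7 xenografts (5 × 10^6 cells sc, E2 10–2 M brushed every 2 days) and were randomized at about 50 mm3. Peptide was given at 12.5 mg/kg ip every 2 days, and iJMJD6 (DMSO/PBS 1:20) at 12.5 mg/kg ip every other day, alone or combined. Body and organ weights were recorded.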

MCF7 [6] = test: Inhibition of cell migration in human MCF7 cells at 10 uM incubated for 24 hrs in presence of JMJD6 inhibitor by inverted microscopic analysis; format: functional, cell-based; summary of the method: as §2
MCF7 [7] = test: Downregulation of c-Myc gene expression in human MCF7 cells at 10 uM incubated for 6 hrs by RT-qPCR analysis; format: functional, cell-based
Summary of the method: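 Cells treated with peptide (10 μM) for 6 h; c-Myc, N-myc and CCND1 mRNA measured by RT-qPCR. Three biological repeats.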

[8] = Toxicity in BALB/c mouse xenografted with human MDA-MB-231 cells assessed as change in lung weight at 12.5 mg/kg, ip administered every 2 days in presence of 50 mg/kg JQ1; format: organism-based; conditions: in vivo, 48 h; summary of the method: as §1
MDA-MB-231 [9] = test: Inhibition of colony formation in human MDA-MB-231 cells at 10 uM incubated for 2 weeks in presence of 5 uM JQ1 by crystal violet staining based assay; format: functional, cell-based
Summary of the method: (§3)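 Cells are seeded at 1 × 10^3/well and treated with peptide (10 μM) for 2 weeks, alone or with JQ1 5 μM, iJMJD6 10 μM, ICI 2.5 μM, or tamoxifen 3 μM (tamoxifen-resistant lines). Colonies are stained with crystal violet, dissolved in 10% acetic acid, and read at 590 nm. Three biological repeats.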

[10] = Toxicity in BALB/c mouse xenografted with human MDA-MB-231 cells assessed as change in lung morphology at 12.5 mg/kg, ip administered every 2 days in presence of 50 mg/kg JQ1; format: organism-based; conditions: in vivo, 48 h; summary of the method: as §1
[11] = Downregulation of CCND1 protein expression in human MCF7 cells assessed as fold change in remaining CCND1 level at 10 uM incubated for 24 hrs by immunoblotting analysis (reference value: 1); format: functional
Summary of the method: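 Cells treated with peptide (10 μM) for 24 h. Lysates in Tris/NaCl/EDTA/1% Triton X-100, run on 10% SDS-PAGE and immunoblotted with ECL detection. β-actin as loading control. Three repeats, quantified against untreated cells.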

MCF7 [12] = test: Inhibition of colony formation in human MCF7 cells at 10 uM incubated for 2 weeks in presence of JMJD6 inhibitor by crystal violet staining based assay; format: functional, cell-based; summary of the method: as §3
MCF7 [13] = test: Antitumor activity against human MCF7 cells xenografted in BALB/c nude mouse assessed as reduction in tumor weight at 12.5 mg/kg, ip administered every 2 days in presence of 50 mg/kg JQ1; format: functional, organism-based
Summary of the method: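 Female BALB/c nude mice given 5 × 10^6 cells sc (MCF7 mice with E2 10^-2 M every 2 days), randomised at ~50 mm3. Peptide 12.5 mg/kg ip (saline) every 2 days, plus JQ1 50 mg/kg ip (DMSO/10% HPBCD 1:10) every 2 days or iJMJD6 12.5 mg/kg ip (DMSO/PBS 1:20). Caliper volume every 2 days; tumours weighed at the end.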

[14] = Toxicity in BALB/c mouse xenografted with human MCF7 cells assessed as change in lung weight at 12.5 mg/kg, ip administered every 2 days in presence of 50 mg/kg JQ1; format: organism-based; conditions: in vivo, 48 h
Mus musculus [15] = test: Downregulation of JMJD6 mRNA expression in BALB/c mouse tumor xenografted with human MDA-MB-231 cells at 25 mg/kg, ip administered every 2 days by RT-qPCR analysis; format: functional, organism-based
Mus musculus [16] = test: Downregulation of JMJD6 mRNA expression in BALB/c mouse tumor xenografted with human MCF7 cells at 25 mg/kg, ip administered every 2 days by RT-qPCR analysis; format: functional, organism-based
[17] = Downregulation of BRD4 protein expression in BALB/c mouse tumor xenografted with human MCF7 cells assessed as fold change in remaining BRD4 level at 25 mg/kg, ip administered every 2 days by immunoblotting analysis; format: functional
Summary of the method: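 Tumours taken from xenograft mice dosed with peptide at 25 mg/kg ip every 2 days. […] Three repeats.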

[18] = Toxicity in BALB/c mouse xenografted with human MCF7 cells assessed as change in kidney morphology at 12.5 mg/kg, ip administered every 2 days in presence of 50 mg/kg JQ1; format: organism-based; conditions: in vivo, 48 h
MDA-MB-231 [19] = test: Inhibition of cell migration in human MDA-MB-231 cells at 10 uM incubated for 24 hrs in presence of JMJD6 inhibitor by inverted microscopic analysis; format: functional, cell-based; summary of the method: as §2
MCF7 [20] = test: Antitumor activity against human MCF7 cells xenografted in BALB/c nude mouse assessed as reduction in tumor volume at 12.5 mg/kg, ip administered every 2 days in presence of 2.5 mg/kg fulvestrant; format: functional, organism-based
Summary of the method: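 MCF7 xenografts in female BALB/c nude mice on E2 (10^-2 M, every 2 days), randomised at ~50 mm3. Peptide 12.5 mg/kg ip every 2 days with fulvestrant 2.5 mg/kg sc (DMSO/corn oil 1:10) every 6 days. Caliper volume (1/2 × L × W²); tumours weighed at the end.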

CC[C@H](C)[C@H](NC(=O)[C@H](Cc1ccc(O)cc1)NC(=O)[C@@H]1C[C@@H](O)CN1C(=O)[C@H](C)NC(=O)[C@@H](NC(=O)CCCCCNC(=O)[C@H](CCC(=O)O)NC(=O)CNC(=O)[C@H](CS)NC(=O)[C@H](CCCCN)NC(=O)[C@H](Cc1ccccc1)NC(=O)[C@H](CCCCN)NC(=O)[C@H](CCC(N)=O)NC(=O)[C@H](CC(N)=O)NC(=O)[C@H](CCCNC(=N)N)NC(=O)[C@H](CCCNC(=N)N)NC(=O)[C@H](CCCNC(=N)N)NC(=O)[C@H](CCCNC(=N)N)NC(=O)[C@H](CCC(N)=O)NC(=O)[C@H](CCCNC(=N)N)NC(=O)[C@H](CCCNC(=N)N)NC(=O)[C@H](CCCCN)NC(=O)[C@H](CCCCN)NC(=O)[C@H](CCCNC(=N)N)NC(=O)CNC(=O)[C@@H](N)Cc1ccc(O)cc1)[C@@H](C)CC)C(=O)O (H-YGRKKRRQRRRRNQKFKCGE[Ahx]IA[Hyp]YI-OH)
0.58: fold change (FC) [11]
Non-Toxic: Activity [2] | Activity [5] | Activity [8] | Activity [10] | Activity [14] | Activity [18]
inactive: Activity (Mus musculus [1]) | Activity (Mus musculus [15]) | Activity (Mus musculus [16])
0.16: fold change (FC) [17]
active: Activity (MDA-MB-231 [3]) | inhibition (MCF7 [4]) | inhibition (MCF7 [6]) | Activity (MCF7 [7]) | inhibition (MDA-MB-231 [9]) | inhibition (MCF7 [12]) | Activity (MCF7 [13]) | inhibition (MDA-MB-231 [19]) | Activity (MCF7 [20])

H-YGRKKRRQRRRRNQKFKCGE-OH
active: Activity (MDA-MB-231 [3]) | inhibition (MCF7 [4]) | inhibition (MCF7 [6]) | Activity (MCF7 [7]) | inhibition (MDA-MB-231 [9]) | inhibition (MCF7 [12]) | Activity (MCF7 [13]) | inhibition (MDA-MB-231 [19]) | Activity (MCF7 [20])
0.54: fold change (FC) [17]
0.68: fold change (FC) [11]
Non-Toxic: Activity [2] | Activity [5] | Activity [8] | Activity [10] | Activity [14] | Activity [18]
inactive: Activity (Mus musculus [1]) | Activity (Mus musculus [15]) | Activity (Mus musculus [16])
